Data taken from ChEMBL document CHEMBL2380290, “Neonicotinic analogues: selective antagonists for α4β2 nicotinic acetylcholine receptors” (Bioorg Med Chem, 2013).
Active and inactive are the calls of the source. The calls are words filed in the database; no cut-off is given here.

Columns and labels:
[1] = target: T1, Neuronal acetylcholine receptor subunit alpha-7 (Homo sapiens, UniProt P36544); test: Displacement of [125I]alpha-bungarotoxin from human alpha7 nAChR overexpressed in human SH-SY5Y cells after 120 mins by liquid scintillation spectrometric analysis; type: cell-based
T1 sequence (P36544 whole entry): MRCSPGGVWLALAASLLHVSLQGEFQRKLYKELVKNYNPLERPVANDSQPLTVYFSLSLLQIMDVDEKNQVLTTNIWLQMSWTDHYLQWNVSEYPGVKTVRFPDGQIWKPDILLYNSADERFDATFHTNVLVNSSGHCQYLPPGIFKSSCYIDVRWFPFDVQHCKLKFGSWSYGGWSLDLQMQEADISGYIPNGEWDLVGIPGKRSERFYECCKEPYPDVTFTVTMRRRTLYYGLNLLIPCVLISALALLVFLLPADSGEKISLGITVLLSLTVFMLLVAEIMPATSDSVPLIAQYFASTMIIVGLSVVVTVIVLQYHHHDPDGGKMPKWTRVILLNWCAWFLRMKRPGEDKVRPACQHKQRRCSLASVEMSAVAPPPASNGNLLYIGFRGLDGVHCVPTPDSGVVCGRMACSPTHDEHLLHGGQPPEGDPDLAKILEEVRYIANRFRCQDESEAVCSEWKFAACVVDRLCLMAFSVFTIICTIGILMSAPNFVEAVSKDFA

[2] = target: T2, Neuronal acetylcholine receptor; alpha4/beta2 (Homo sapiens, UniProt P17787+P43681); test: Displacement of [3H]cytisine from human alpha4beta2 nAChR overexpressed in human SHEP cells after 75 mins by liquid scintillation spectrometric analysis; type: cell-based
T2 sequence (P17787 whole entry): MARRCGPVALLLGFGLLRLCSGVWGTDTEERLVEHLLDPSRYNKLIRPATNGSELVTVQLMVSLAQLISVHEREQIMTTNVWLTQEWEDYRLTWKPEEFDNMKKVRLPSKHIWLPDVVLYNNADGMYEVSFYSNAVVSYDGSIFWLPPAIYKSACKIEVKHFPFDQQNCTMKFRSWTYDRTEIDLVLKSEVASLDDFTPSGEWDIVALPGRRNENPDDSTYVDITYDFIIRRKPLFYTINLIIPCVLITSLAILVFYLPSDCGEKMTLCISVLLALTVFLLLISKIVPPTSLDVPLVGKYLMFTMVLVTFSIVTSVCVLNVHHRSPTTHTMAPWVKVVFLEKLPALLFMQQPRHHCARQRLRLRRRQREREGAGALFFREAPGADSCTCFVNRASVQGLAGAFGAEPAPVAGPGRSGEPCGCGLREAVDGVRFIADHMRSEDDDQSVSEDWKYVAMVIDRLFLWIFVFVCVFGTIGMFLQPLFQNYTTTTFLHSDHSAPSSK
T2 sequence (P43681 whole entry): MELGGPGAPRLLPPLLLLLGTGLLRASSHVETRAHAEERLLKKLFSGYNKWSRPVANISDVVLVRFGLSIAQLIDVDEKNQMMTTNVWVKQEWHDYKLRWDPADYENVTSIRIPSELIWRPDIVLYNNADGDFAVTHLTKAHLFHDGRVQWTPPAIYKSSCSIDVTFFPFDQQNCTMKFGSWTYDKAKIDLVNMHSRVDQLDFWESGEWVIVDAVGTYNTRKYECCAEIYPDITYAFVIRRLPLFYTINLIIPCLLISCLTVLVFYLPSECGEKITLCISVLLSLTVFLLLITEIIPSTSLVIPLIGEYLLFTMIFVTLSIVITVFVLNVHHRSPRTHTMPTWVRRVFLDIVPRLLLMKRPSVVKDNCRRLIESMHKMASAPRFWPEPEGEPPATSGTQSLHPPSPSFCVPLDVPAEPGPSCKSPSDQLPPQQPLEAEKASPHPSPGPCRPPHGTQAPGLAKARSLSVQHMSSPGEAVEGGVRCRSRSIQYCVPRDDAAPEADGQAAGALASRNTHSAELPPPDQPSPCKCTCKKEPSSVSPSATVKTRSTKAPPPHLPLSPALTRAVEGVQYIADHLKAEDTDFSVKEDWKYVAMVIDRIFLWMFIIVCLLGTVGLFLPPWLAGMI
Method in brief: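 SH-EP1-hα4β2 membrane homogenates (30–50 µg protein) were incubated with 1 nM [3H]cytisine for 75 min at 4 °C in Tris binding saline, pH 7.0. Filtration on PEI-soaked GF/C filters, scintillation counting. Four experiments in triplicate.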

[3] = target: Nicotinic acetylcholine receptor alpha4/beta2/alpha5 (Homo sapiens, UniProt P17787+P30532+P43681); test: Antagonist activity at (alpha4beta2)2alpha5 nAChR (unknown origin) expressed in Xenopus oocytes assessed as inhibition of acetylcholine-induced current after 2 mins by two-electrode voltage clamp assay; type: cell-based, Oocyte
Nicotinic acetylcholine receptor alpha4/beta2/alpha5, sequence (P17787 whole entry): as the sequence (P17787 whole entry) above
Nicotinic acetylcholine receptor alpha4/beta2/alpha5, sequence (P43681 whole entry): as the sequence (P43681 whole entry) above
Nicotinic acetylcholine receptor alpha4/beta2/alpha5, sequence (P30532 whole entry): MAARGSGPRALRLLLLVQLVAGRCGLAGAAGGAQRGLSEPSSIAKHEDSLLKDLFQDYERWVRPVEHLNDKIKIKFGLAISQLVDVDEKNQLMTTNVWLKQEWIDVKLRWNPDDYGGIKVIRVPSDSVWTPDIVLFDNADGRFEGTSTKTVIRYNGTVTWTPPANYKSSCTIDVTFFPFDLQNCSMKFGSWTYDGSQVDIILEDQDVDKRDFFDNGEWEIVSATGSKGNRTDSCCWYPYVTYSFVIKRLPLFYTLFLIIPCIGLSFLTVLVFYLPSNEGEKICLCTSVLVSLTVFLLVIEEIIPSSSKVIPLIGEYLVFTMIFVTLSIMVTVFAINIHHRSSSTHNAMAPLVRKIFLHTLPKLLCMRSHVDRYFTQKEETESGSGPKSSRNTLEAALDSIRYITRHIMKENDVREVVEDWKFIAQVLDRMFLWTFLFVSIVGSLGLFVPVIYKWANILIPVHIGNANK

[4] = target: T2, Neuronal acetylcholine receptor; alpha4/beta2; test: Antagonist activity at (alpha4beta2)2beta2 nAChR (unknown origin) expressed in Xenopus oocytes assessed as inhibition of acetylcholine-induced current after 2 mins by two-electrode voltage clamp assay; type: cell-based, Oocyte
[5] = target: T1, Neuronal acetylcholine receptor subunit alpha-7; test: Displacement of [125I]alpha-bungarotoxin from human alpha7 nAChR overexpressed in human SH-SY5Y cells at 1 mM after 120 mins by liquid scintillation spectrometric analysis; type: cell-based
Method in brief: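 Membranes from SH-SY5Y-hα7 cells (30–50 µg protein) were incubated with 1 nM [125I]α-BgTx in Tris binding saline, pH 7.0, for 120 min at 25 °C. […] GF/C filtration, top test concentration 1 mM. […] Four experiments, triplicate.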

[6] = target: T2, Neuronal acetylcholine receptor; alpha4/beta2; test: Antagonist activity at (alpha4beta2)2alpha4 nAChR (unknown origin) expressed in Xenopus oocytes assessed as inhibition of acetylcholine-induced current after 2 mins by two-electrode voltage clamp assay; type: cell-based, Oocyte

Structure (SMILES)	IC50 [1] [µM]	Ki [1] [µM]	inhibition [1]	IC50 [2] [µM]	Ki [2] [µM]	inhibition [2]	IC50 [3] [µM]	IC50 [4] [µM]	inhibition [5]	IC50 [6] [µM]
CN1CCC[C@H]1COC(=O)c1cnc2ccccc2c1	97.3	48.7	Dose-dependent effect	0.759	0.217	Dose-dependent effect				
CN1CCC[C@H]1COC(=O)c1cccc(N)c1			Dose-dependent effect	0.0284	0.0081	Dose-dependent effect	480	4.3	inactive	1.02
CN1CCC[C@H]1COC(=O)c1ccc(Cl)cc1	8.9	4.5	Dose-dependent effect	0.0394	0.0112	Dose-dependent effect	6	3.6		95
CN1CCC[C@H]1COC(=O)c1ccc(Cl)nc1	58.5	29.3	Dose-dependent effect	0.528	0.151	Dose-dependent effect				
CN1CCC[C@H]1COC(=O)c1ccc(OCc2ccccc2)cc1	2.3	1.1	Dose-dependent effect	0.0042	0.0012	Dose-dependent effect	17.8	25.8		3.6
CN1CCC[C@H]1COC(=O)c1ccccc1	13.4	6.7	Dose-dependent effect	0.0819	0.0234	Dose-dependent effect	52.3	2.5		313
CN1CCC[C@H]1COC(=O)c1ccc(OCc2ccccc2)nc1	59.1	29.5		0.166	0.0455					
CN1CCC[C@H]1COC(=O)c1cccc([N+](=O)[O-])c1	464	232		1.61	0.46					
CN1CCC[C@H]1COC(=O)c1ccc(Br)cc1	21.1	10.5	Dose-dependent effect	0.0784	0.0224	Dose-dependent effect				
